How the values were obtained:
[1] = Selectivity for HCV NS3 protease over human neutrophil elastase
Method in brief: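 Compounds were also assayed against human neutrophil elastase. Selectivity is expressed as the HNE/HCV ratio of the two enzyme potencies.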

[2] = Inhibition of HCV NS3 protease in absence of human serum; parameters: species or system Hepacivirus hominis
Method in brief: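 Continuous enzymatic assay using NS4A-tethered single-chain HCV NS3 serine protease, without human serum. Ki* is the equilibrium constant, which includes the reversible covalent ketone–serine bond. Compounds were tested as P1 diastereomer mixtures (2:1 to 1:2) that equilibrate rapidly under assay conditions.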

Hepatitis C virus = assay: Antiviral activity against HCV assessed as inhibition of virus replication by cell based assay in absence of human serum; type: functional, Hepacivirus hominis
Method in brief: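 Replicon-based cellular assay run without human serum. EC90 is the concentration that inhibits replicon replication by 90%. Compounds were tested as rapidly equilibrating P1 diastereomer mixtures.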

| SMILES | Ratio [1] | Ki [2] | EC90 (Hepatitis C virus) |
| --- | --- | --- | --- |
| C=CCNC(=O)C(=O)C(CC1CCC1)NC(=O)[C@@H]1[C@@H]2[C@H](CN1C(=O)[C@@H](NC(=O)N[C@@H](CN1C(=O)CC(C)(C)CC1=O)C(C)(C)C)C(C)(C)C)C2(C)C (stereo partly drawn) | 6400 | 7 nM | 40 nM |
| CCCCC(NC(=O)[C@@H]1[C@@H]2[C@H](CN1C(=O)[C@@H](NC(=O)N[C@@H](CN1C(=O)CC(C)(C)CC1=O)C(C)(C)C)C(C)(C)C)C2(C)C)C(=O)C(=O)NC1CC1 (stereo partly drawn) | 6100 | 5 nM | 30 nM |
| C=CCNC(=O)C(=O)C(CCCC)NC(=O)[C@@H]1[C@@H]2[C@H](CN1C(=O)[C@@H](NC(=O)N[C@@H](CN1C(=O)C3CC3C1=O)C(C)(C)C)C(C)(C)C)C2(C)C (stereo partly drawn) | 9500 | 5 nM | 70 nM |
| CCCCC(NC(=O)[C@@H]1[C@@H]2[C@H](CN1C(=O)[C@@H](NC(=O)N[C@@H](CN1C(=O)CC(C)(C)CC1=O)C(C)(C)C)C(C)(C)C)C2(C)C)C(=O)C(=O)NCc1ccccc1 (stereo partly drawn) | 1100 | 14 nM | 40 nM |
| C=CCNC(=O)C(=O)C(CCCC)NC(=O)[C@@H]1[C@@H]2[C@H](CN1C(=O)[C@@H](NC(=O)N[C@@H](CN1C(=O)c3ccccc3C1=O)C(C)(C)C)C(C)(C)C)C2(C)C (stereo partly drawn) | 500 | 30 nM | 750 nM |
| C=CCNC(=O)C(=O)C(CCCC)NC(=O)[C@@H]1[C@@H]2[C@H](CN1C(=O)[C@@H](NC(=O)N[C@@H](CN1C(=O)CN(C)C1=O)C(C)(C)C)C(C)(C)C)C2(C)C (stereo partly drawn) | 1200 | 19 nM | 250 nM |
| C=CCNC(=O)C(=O)C(CCCC)NC(=O)[C@@H]1[C@@H]2[C@H](CN1C(=O)[C@@H](NC(=O)N[C@@H](CN1C(=O)NC(C)(C)C1=O)C(C)(C)C)C(C)(C)C)C2(C)C (stereo partly drawn) | 2500 | 11 nM | 250 nM |
| CCCCC(NC(=O)[C@@H]1[C@@H]2[C@H](CN1C(=O)[C@@H](NC(=O)N[C@@H](CN1C(=O)CC(C)(C)CC1=O)C(C)(C)C)C(C)(C)C)C2(C)C)C(=O)C(=O)NCc1ccccn1 (stereo partly drawn) | 2500 | 22 nM | 80 nM |
| C=CCNC(=O)C(=O)C(CCCC)NC(=O)[C@@H]1[C@@H]2[C@H](CN1C(=O)[C@@H](NC(=O)N[C@@H](CN1C(=O)CCC(C)(C)C1=O)C(C)(C)C)C(C)(C)C)C2(C)C (stereo partly drawn) | 3100 | 7 nM | 35 nM |
| C=CCNC(=O)C(=O)C(CCCC)NC(=O)[C@@H]1[C@@H]2[C@H](CN1C(=O)C(NC(=O)NC(CN1C(=O)CC(C)(C)CC1=O)C(C)(C)C)C1Cc3ccccc3C1)C2(C)C (single isomer, unassigned) | 1800 | 4 nM | 100 nM |
| C=CCNC(=O)C(=O)C(CCCC)NC(=O)[C@@H]1[C@@H]2[C@H](CN1C(=O)[C@@H](NC(=O)NC(CN1C(=O)CCNC1=O)C(C)(C)C)C(C)(C)C)C2(C)C (single isomer, unassigned) | 4300 | 4 nM | 150 nM |
| CCCCC(NC(=O)[C@@H]1[C@@H]2[C@H](CN1C(=O)[C@@H](NC(=O)NC(CN1C(=O)CC(C)(C)CC1=O)C(C)(C)C)C(C)(C)C)C2(C)C)C(=O)C(=O)NCc1cccs1 (single isomer, unassigned) | 900 | 12 nM | 100 nM |
| C=CCNC(=O)C(=O)C(CCCC)NC(=O)[C@@H]1[C@@H]2[C@H](CN1C(=O)[C@@H](NC(=O)NC(CN1C(=O)COCC1=O)C(C)(C)C)C(C)(C)C)C2(C)C (single isomer, unassigned) | 7200 | 8 nM | 500 nM |
| C=CCNC(=O)C(=O)C(CCCC)NC(=O)[C@@H]1[C@@H]2[C@H](CN1C(=O)[C@@H](NC(=O)NC(CN1C(=O)N(C)C(C)(C)C1=O)C(C)(C)C)C(C)(C)C)C2(C)C (single isomer, unassigned) | 1600 | 8 nM | 60 nM |
| C=CCNC(=O)C(=O)C(CCCC)NC(=O)[C@@H]1[C@@H]2[C@H](CN1C(=O)[C@@H](NC(=O)NC(CN1C(=O)CNC1=O)C(C)(C)C)C(C)(C)C)C2(C)C (single isomer, unassigned) | 1200 | 8 nM | 1000 nM |
| C=CCNC(=O)C(=O)C(CCCC)NC(=O)[C@@H]1[C@@H]2[C@H](CN1C(=O)[C@@H](NC(=O)NC(CN1C(=O)CC3(CCCC3)CC1=O)C(C)(C)C)C(C)(C)C)C2(C)C (single isomer, unassigned) | 3800 | 6 nM | 200 nM |
| CCCCC(NC(=O)[C@@H]1[C@@H]2[C@H](CN1C(=O)[C@@H](NC(=O)NC(CN1C(=O)CC(C)(C)CC1=O)C(C)(C)C)C(C)(C)C)C2(C)C)C(=O)C(=O)NCCC (single isomer, unassigned) | 910 | 21 nM | 80 nM |
| C=CCNC(=O)C(=O)C(CCCC)NC(=O)[C@@H]1[C@@H]2[C@H](CN1C(=O)[C@@H](NC(=O)NC(CN1C(=O)CCN(C)C1=O)C(C)(C)C)C(C)(C)C)C2(C)C (single isomer, unassigned) | 1400 | 7 nM | 60 nM |
| CCCCC(NC(=O)[C@@H]1[C@@H]2[C@H](CN1C(=O)[C@@H](NC(=O)NC(CN1C(=O)CC(C)(C)CC1=O)C(C)(C)C)C(C)(C)C)C2(C)C)C(=O)C(=O)NCC (single isomer, unassigned) | 8200 | 13 nM | 70 nM |
| C=CCNC(=O)C(=O)C(CCCC)NC(=O)[C@@H]1[C@@H]2[C@H](CN1C(=O)C(NC(=O)NC(CN1C(=O)CC(C)(C)CC1=O)C(C)(C)C)C1(C)Cc3ccccc3C1)C2(C)C (single isomer, unassigned) | 220 | 32 nM | 80 nM |
| C=CCNC(=O)C(=O)C(CCCC)NC(=O)[C@@H]1[C@@H]2[C@H](CN1C(=O)C(NC(=O)NC(CN1C(=O)CC(C)(C)CC1=O)C(C)(C)C)C1(C)CCCCC1)C2(C)C (single isomer, unassigned) | 1000 | 4 nM | 45 nM |
| C=CCNC(=O)C(=O)C(CCCC)NC(=O)[C@@H]1[C@@H]2[C@H](CN1C(=O)[C@@H](NC(=O)NC(CN1C(=O)CN(c3ccccc3)CC1=O)C(C)(C)C)C(C)(C)C)C2(C)C (single isomer, unassigned) | 90 | 12 nM | 100 nM |
| C=CCNC(=O)C(=O)C(CCCC)NC(=O)[C@@H]1[C@@H]2[C@H](CN1C(=O)[C@@H](NC(=O)NC(CN1C(=O)CC(C)(CC)CC1=O)C(C)(C)C)C(C)(C)C)C2(C)C (single isomer, unassigned) | 2500 | 8 nM | 40 nM |
| C=CCNC(=O)C(=O)C(CCC)NC(=O)[C@@H]1[C@@H]2[C@H](CN1C(=O)[C@@H](NC(=O)NC(CN1C(=O)CC(C)(C)CC1=O)C(C)(C)C)C(C)(C)C)C2(C)C (single isomer, unassigned) | 1600 | 4 nM | 40 nM |
| C=CCNC(=O)C(=O)C(CCCC)NC(=O)[C@@H]1[C@@H]2[C@H](CN1C(=O)[C@@H](NC(=O)NC(CN1C(=O)CCC1=O)C(C)(C)C)C(C)(C)C)C2(C)C (single isomer, unassigned) | 2000 | 13 nM | 230 nM |
| C=CCNC(=O)C(=O)C(CCCC)NC(=O)[C@@H]1[C@@H]2[C@H](CN1C(=O)[C@@H](NC(=O)NC(CN1C(=O)C3CCC(C3)C1=O)C(C)(C)C)C(C)(C)C)C2(C)C (single isomer, unassigned) | 7000 | 6 nM | 60 nM |

Source: ChEMBL document CHEMBL1140915, “Second-generation highly potent and selective inhibitors of the hepatitis C virus NS3 serine protease” (J Med Chem, 2009)
